Consider one compound from ChEMBL document CHEMBL4765243, “Discovery of Novel Bromophenol-Thiosemicarbazone Hybrids as Potent Selective Inhibitors of Poly(ADP-ribose) Polymerase-1 (PARP-1) for Use in Cancer” (J Med Chem, 2019).

As a reminder, the IC50 is the concentration that inhibits the measured activity by half.

Structures are written as SMILES. Activity calls are given as the source filed them. The calls are words filed in the database; no cut-off is given here.

For data set [1], the target named is Poly [ADP-ribose] polymerase 1 (Homo sapiens, UniProt P09874). Briefly: Inhibition of PARP-1 in human SKOV3 cells assessed as increase in gammaH2AX expression level at 2.5 to 10 uM incubated for incubated for 48 hrs by western blot analysis. In kind it is cell-based. The conditions noted are these: SK-OV-3, dose 2.5-10 µM. The essentials:
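SK-OV-3 cells were grown in McCOY's 5A, seeded in 6-well plates and treated for 48 h. Lysate proteins were separated by 8-15 % SDS-PAGE and transferred to PVDF membranes. Membranes were blocked in 5 % nonfat milk, probed with primary antibody overnight at 4 °C and with HRP secondary antibody for 1 h at room temperature, then detected by enhanced chemiluminescence. Images are representative of 3 independent experiments.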
(In general: In western blotting, separated proteins are transferred to a membrane and probed.)

The subject of data set [2] is SK-OV-3. Kind of data set: animal or person. As to conditions: Mus musculus, SK-OV-3, po, 504 h, read-out: INH.
Data set [3] can be described thus: Subacute toxicity in SPF Kunming mouse assessed as clinical changes at 1000 mg/kg, po administered for 14 days and measured on day 14. The format is organism-based. As to conditions: in vivo, 336 h, time 14 day. The essentials: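 Twenty SPF Kunming mice (18 - 22 g), half male and half female, randomised into 2 groups of 5 males + 5 females. Treated group dosed orally at 1000 mg/kg once daily for 14 days. Death, clinical signs and body weight monitored. After 14 days: isoflurane anaesthesia, decapitation, tissues collected for H&E histology.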

Data set [4] has as its system SK-OV-3. Briefly: Induction of ROS generation in human SKOV3 cells assessed as fold increase in ROS level at 10 uM incubated for 48 hrs by DCFH-DA staining based flow cytometry relative to control. In kind it is functional.
The next data set deals with Caco-2. Kind of data set: Antiproliferative activity against human Caco-2 cells assessed as cell growth inhibition incubated for 48 hrs by MTT assay. As to conditions: Caco-2, 48 h. In kind it is functional, cell-based. Summed up: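 Cells seeded in 96-well plates and exposed to compounds for 48 h; viability read by MTT. Each experiment repeated three times. SK-OV-3 grown in McCOY's 5A, Bel-7402 and HL-7702 in RPMI-1640, HepG2 in DMEM, Caco-2 in MEM.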
In general terms: Tetrazolium assays rely on reduction of a dye to a coloured formazan, in cell work by metabolically active cells.

For data set [5], the system named is SK-OV-3. Briefly: Induction of ROS generation in human SKOV3 cells assessed as fold increase in ROS level at 2.5 uM incubated for 48 hrs by DCFH-DA staining based flow cytometry relative to control. In kind it is functional. For orientation: Flow cytometry measures light scatter and fluorescence of single cells or particles in a stream.

Sequence of Poly [ADP-ribose] polymerase 1 (P09874 whole entry): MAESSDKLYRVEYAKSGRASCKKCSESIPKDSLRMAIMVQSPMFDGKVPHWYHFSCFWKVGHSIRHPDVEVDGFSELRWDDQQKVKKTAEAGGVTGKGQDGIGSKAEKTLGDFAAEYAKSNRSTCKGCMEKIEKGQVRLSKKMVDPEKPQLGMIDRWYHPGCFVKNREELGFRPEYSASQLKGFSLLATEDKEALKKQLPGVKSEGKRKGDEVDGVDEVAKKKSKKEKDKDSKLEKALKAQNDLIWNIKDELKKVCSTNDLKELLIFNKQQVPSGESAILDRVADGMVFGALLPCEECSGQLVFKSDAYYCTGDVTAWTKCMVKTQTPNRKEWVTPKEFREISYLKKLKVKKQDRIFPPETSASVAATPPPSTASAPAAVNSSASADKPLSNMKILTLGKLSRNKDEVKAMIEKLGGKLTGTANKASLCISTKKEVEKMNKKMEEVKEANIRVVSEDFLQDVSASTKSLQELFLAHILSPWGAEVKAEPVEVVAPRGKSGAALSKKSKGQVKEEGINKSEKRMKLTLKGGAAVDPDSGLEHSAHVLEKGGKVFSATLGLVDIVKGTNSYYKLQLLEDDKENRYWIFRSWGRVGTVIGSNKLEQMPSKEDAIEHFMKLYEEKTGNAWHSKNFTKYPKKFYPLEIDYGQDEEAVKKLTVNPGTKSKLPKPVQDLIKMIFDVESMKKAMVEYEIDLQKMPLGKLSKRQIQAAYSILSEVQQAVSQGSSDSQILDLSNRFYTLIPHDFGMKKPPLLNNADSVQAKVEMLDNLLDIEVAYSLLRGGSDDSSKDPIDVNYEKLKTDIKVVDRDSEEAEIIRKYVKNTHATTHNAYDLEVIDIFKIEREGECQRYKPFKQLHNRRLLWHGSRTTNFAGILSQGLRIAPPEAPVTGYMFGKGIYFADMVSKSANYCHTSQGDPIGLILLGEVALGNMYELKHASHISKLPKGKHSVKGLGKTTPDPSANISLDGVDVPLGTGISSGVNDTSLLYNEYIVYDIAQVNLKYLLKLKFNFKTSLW

For `COc1cc(/C=N/NC(N)=S)c(Br)c(Br)c1OC`, in data set [1], the inhibition entry was “Active”. Besides, the inhibition in vivo at 25 mg/kg with SK-OV-3 [2] was 70%. In addition, the Activity result in data set [3] is reported as “Non-Toxic”. Moreover, the “fold change (FC)” value with SK-OV-3 [4] was found to be 3.04; in the data set with SK-OV-3 [5], 1.76. Also, the IC50 in the data set on Caco-2 stood at 20.5 µM.
